The term MIC denotes the lowest concentration that inhibits growth of the organism. A lower MIC goes with inhibition by little substance.

In brackets after ≈: the same amount, converted by molar mass.

The subject of assay [1] is tested Gram-positive strains. Nature of the assay: MIC assay, summary over the tested Gram-positive strains. In kind it is cell-based. The settings on record: tested Gram-positive strains. A digest of the protocol: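 CLSI standard broth microdilution. Test compound started at 50 µg/ml and serially diluted 2-fold. Run in triplicate.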
The subject of assay [2] is human embryonic kidney (HEK293) cells. Nature of the assay: Cytotoxicity against HEK293 cell line. The class given is cell-based. The settings on record: HEK293 IC50 / MIC for S. aureus ATCC 25923 and ATCC 700699; as high as. A digest of the protocol:
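HEK293 cells kept in EMEM with 10% FBS at 37 °C, 5% CO2. Seeded at 4000 cells/well and treated 24 h with a concentration range of test compound in DMSO. Resazurin (0.15 mg/ml solution as added) incubated 4 h more; fluorescence read at ex 560/em 590 nm. IC50 obtained by curve fitting; selectivity factor computed as IC50/MIC.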

The subject of assay [3] is S. aureus ATCC 25923 preformed biofilm. Nature of the assay: Biofilm destruction assay. The class given is cell-based. The settings on record: 2xMIC.
Assay [4] has as its system S. aureus and E. faecalis biofilms. Nature of the assay: Biofilm inhibition and destruction at 4x and 8xMIC. The settings on record: 4x and 8xMIC (data not shown). In kind it is cell-based.
For assay [5], the system named is S. aureus UAMS-1 catheter-associated biofilm. Nature of the assay: In vitro model of catheter-associated biofilm. The class given is cell-based. The settings on record: after 2 days of exposure, 20xMIC (40 μg/ml), per catheter.
Assay [6] relates to S. aureus ATCC 700699 (MRSA) stationary phase persister cells. Nature of the assay: Persister cell killing assay. In kind it is cell-based. The settings on record: for log reduction of persister cells: within 4 h.
Assay [7] has as its system S. aureus ATCC 25923 (MSSA). Nature of the assay: Multistep. The class given is cell-based. The settings on record: sub-lethal exposure, 21 passages.
The subject of a further assay is E. faecalis ATCC 29212. Nature of the assay: Multistep. In kind it is cell-based. The settings on record: for increase in resistance (in words): through the 14th passage.
Another assay has as its system S. aureus ATCC 700699. Nature of the assay: Time kill assay. The settings on record: 4xMIC. In kind it is cell-based. In short, it runs like this:
(§1)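 Log-phase culture diluted to ~5 × 10^6 CFU/ml in warm CAMHB and exposed to test compound at 4xMIC at 35 °C. Samples taken every 2 h, diluted 10-fold down to 10^-5, and viable counts done by 6×6 drop plating after 18–24 h at 35 °C. Each assay run in triplicate.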

A further assay relates to S. aureus ATCC 33591. Nature of the assay: Time kill assay. The class given is cell-based. The settings on record: 4xMIC. In short, it runs like this:
as §1

Assay [8] relates to DNA synthesis in S. aureus ATCC 29213. Nature of the assay: Macromolecular synthesis inhibition: DNA synthesis. The settings on record: 0.25xMIC. The class given is cell-based.
For assay [9], the system named is lipid synthesis in S. aureus ATCC 29213. Nature of the assay: Macromolecular synthesis inhibition: lipid synthesis. The class given is cell-based. The settings on record: MIC.
Assay [10] concerns S. aureus ATCC 25923 biofilm. Nature of the assay: Biofilm inhibition assay. The class given is cell-based. The settings on record: 2xMIC. In short, it runs like this:
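After 24 h at 35 °C: PBS washes, drying at 60 °C for 15 min, 0.1% (w/v) crystal violet for 15 min, solubilisation in 33% acetic acid, OD 620 nm. Controls: broth only, and bacteria with DMSO.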

Assay [11] deals with E. faecalis clinical isolates (VRE). Nature of the assay: MIC against clinical isolates of E. faecalis. The class given is cell-based.
Assay [12] deals with E. faecium clinical isolates (VRE). Nature of the assay: MIC against clinical isolates of E. faecium. The class given is cell-based.
In assay [13] the test system is S. aureus clinical isolates (MSSA, MRSA). Nature of the assay: MIC against clinical isolates of S. aureus. The class given is cell-based. The settings on record: Staphylococcus aureus.
Assay [14] deals with E. faecalis ATCC 29212 preformed biofilm. Nature of the assay: Biofilm destruction assay. In kind it is cell-based. The settings on record: 2xMIC.
The test system of assay [15] is S. aureus ATCC 700699 (MRSA). Nature of the assay: Multistep. In kind it is cell-based. The settings on record: sub-lethal exposure, 21 passages.
In assay [16] the test system is methicillin-sensitive clinical isolate of S. aureus UAMS-1. The settings on record: breakpoint MIC used for comparison; ref not given; cited from earlier work.

On to `O=C(O)c1ccc(-n2cc(CNc3cc(F)cc(C(F)(F)F)c3)c(-c3ccc(C(F)(F)F)cc3)n2)cc1` [Compound 59, 4-[4-[[3-fluoro-5-(trifluoromethyl)anilino]methyl]-3-[4-(trifluoromethyl)phenyl]pyrazol-1-yl]benzoic acid], for which, in assay [1], the “antimicrobial activity (in words)” value was “most potent compound”. Also, the “Selectivity factor (IC50/MIC values)” value in assay [2] was not above 13. Further, the preformed biofilm eliminated entry in [3] is on record as “around 70%”. In addition, in assay [4], the “biofilm inhibition and destruction” value was more than 95%. Besides, the “average CFU counts” value in assay [5] is 4.74 × 10^5 CFU. Moreover, the “log reduction of persister cells” value was ~ 1 log in assay [6] (2xMIC) and ~ 3 log in assay [6] (8xMIC). Further, in assay [7], the “passage at which MIC doubled” value was 8 passage. For the same molecule, the “increase in resistance (in words)” value in the assay on E. faecalis ATCC 29212 was “no increase in resistance”. For the same molecule, the “time to eliminate more than 3 log values” in the assay with S. aureus ATCC 700699 and with S. aureus ATCC 33591 was not above 4 h throughout. Moreover, the “log values of bacteria eliminated” value with S. aureus ATCC 700699 (within 4 h of treatment) and in the assay on S. aureus ATCC 33591 (within 4 h of treatment) was “more than 3 log” each time. Moreover, the “inhibition of DNA synthesis” value in [8] is listed as “approximately 44%”. Further, in assay [9], the “inhibition of lipid synthesis” value is 56.2%.
`O=C(O)c1ccc(-n2cc(CNc3cc(Cl)c(F)c(Cl)c3)c(-c3ccc(C(F)(F)F)cc3)n2)cc1` [Compound 74, 4-[4-[(3,5-dichloro-4-fluoro-anilino)methyl]-3-[4-(trifluoromethyl)phenyl]pyrazol-1-yl]benzoic acid]: the “Selectivity factor (IC50/MIC values)” value in [2] is not above 33. For the same molecule, the biofilm formation inhibited entry in assay [10] was “greater than 85%”. The “log reduction of persister cells” value in [6] (2xMIC), in assay [6] (4xMIC) and in [6] (8xMIC) was ~ 1 log each time. Moreover, the “increase in resistance (in words)” value in the assay on E. faecalis ATCC 29212 is reported as “no increase in resistance”. The “time to eliminate more than 3 log values” is recorded as not above 6 h in the assay on S. aureus ATCC 700699 and not above 4 h with S. aureus ATCC 33591.
For the molecule `CN[C@H](CC(C)C)C(=O)N[C@H]1C(=O)N[C@@H](CC(N)=O)C(=O)N[C@H]2C(=O)N[C@H]3C(=O)N[C@H](C(=O)N[C@H](C(=O)O)c4cc(O)cc(O)c4-c4cc3ccc4O)[C@H](O)c3ccc(c(Cl)c3)Oc3cc2cc(c3O[C@@H]2O[C@H](CO)[C@@H](O)[C@H](O)[C@H]2O[C@H]2C[C@](C)(N)[C@H](O)[C@H](C)O2)Oc2ccc(cc2Cl)[C@H]1O` [vancomycin, Vancomycin], the MIC was more than 32 µg/mL in assay [11] (E. faecalis 1091563, VRE); more than 32 µg/mL in assay [11] (E. faecalis 1091720, VRE); more than 32 µg/mL in [11] (E. faecalis 1094112, VRE); more than 32 µg/mL in [11] (E. faecalis 1100440, VRE); more than 32 µg/mL in assay [11] (Enterococcus faecalis, VRE); more than 32 µg/mL in assay [12] (E. faecium 1088168, VRE). Also, the MIC is more than 32 µg/mL in assay [12] (E. faecium 1088925, VRE); more than 32 µg/mL in assay [12] (E. faecium 1089544, VRE); more than 32 µg/mL in [12] (E. faecium 1091282, VRE); more than 32 µg/mL in assay [12] (Enterococcus faecium, VRE); 1 µg/mL (≈ 0.69 µM) in assay [13] (ATCC29213|MRSA|MSSA, S. aureus ATCC 29213, MSSA); 0.5 µg/mL (≈ 0.345 µM) in assay [13] (MRSA|MSSA, S. aureus 1088060, MSSA). Further, the MIC in [13] (MRSA|MSSA, S. aureus 1088064, MRSA) was 0.5 µg/mL (≈ 0.345 µM); in assay [13] (MRSA|MSSA, S. aureus 1088105, MSSA), 1 µg/mL (≈ 0.69 µM); in assay [13] (MRSA|MSSA, S. aureus 1088610, MRSA), 0.5 µg/mL (≈ 0.345 µM); in [13] (MRSA|MSSA, S. aureus 1088626, MSSA), 0.5 µg/mL (≈ 0.345 µM); in assay [13] (MRSA|MSSA, S. aureus 1088888, MRSA) it was 1 µg/mL (≈ 0.69 µM); in assay [13] (MRSA|MSSA, S. aureus 1089106, MRSA), 1 µg/mL (≈ 0.69 µM). The preformed biofilm destroyed entry in assay [14] is on record as “around 70%”. In assay [4], the “biofilm inhibition and destruction” value is reported as more than 95%. Also, in assay [5], the “average CFU counts” value was 1.16 × 10^7 CFU. In addition, in assay [6] (64xMIC), the “effect on viability of MRSA persisters (in words)” value is on record as “did not affect the viability”. Further, in assay [15], the “passage at which MIC doubled” value stood at 7 passage. For the same molecule, the “passage after which resistance increased” value in the assay on E. faecalis ATCC 29212 (14 passages) turned out to be 7 passage. For the same molecule, the “time to decrease bacterial concentration below detectable limits” value in the assay with S. aureus ATCC 700699 and in the assay on S. aureus ATCC 33591 was 8 h each time. In [16], the “breakpoint MIC” value is not below 2 µg/mL.

(Values after article PMC8165011 (European journal of medicinal chemistry, 2021).)
